# Assay results as given in PubChem BioAssay AID651740 (Broad Institute, 2012).
# Among all 5,600 compounds or so, about 1,200 (21%) were called active. Roughly 3% stayed inconclusive and do not appear here. The list is a sample of the results. Values without a mark were called inactive.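 Rule for the calls: active = mean inhibition above about 95%, with at least 55% of replicates also reaching it (limit read from the data); inconclusive = meets just one of the two conditions; inactive = meets neither condition.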
# Assay: Trypanosoma cruzi growth blockers in host fibroblasts – NIH3T3 host cells, beta-gal parasites, cherry-pick, set 2, confirmation (AID 651740);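 note: plate controls were neutral control median for no effect and positive control median for full effect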
# Conditions: T. cruzi beta-gal in NIH3T3, GalScreen luminescence, 90 h; at 2.09 µM; active compounds read high
# Outline: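 Test system: beta-gal T. cruzi in mouse NIH/3T3 fibroblasts. Quantity: 5,000 host cells per well. Buffer or medium: DMEM plus 2% fetal bovine serum, 1% PSG. Reagent: 5000 trypomastigotes per well. Timing: 3 h host cell attachment, then ≥90 h compound-parasite co-culture, 60 min GalScreen. Technique: luminescence, GalScreen.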
row,Structure (SMILES),inhibition
1,COc1ccc(-c2ccc([C@H]3[C@H](CO)N4CCCCN(C(=O)Cc5ccncc5)C[C@@H]34)cc2)cc1,66.4%
2,O=C(Cc1cccnc1)N1CCCCN2[C@@H](CO)[C@H](c3ccc(C#CC4CCCC4)cc3)[C@@H]2C1,46.3%
3,O=C(Cc1ccccn1)N1CCCCN2[C@@H](CO)[C@@H](c3ccc(C#Cc4ccccc4)cc3)[C@@H]2C1,56.8%
4,C/C=C/c1ccc([C@H]2[C@H](CO)N3CCCCN(C(=O)Cc4ccncc4)C[C@@H]23)cc1,82.3%
5,COc1ccc(C#Cc2ccc([C@H]3[C@H](CO)N4CCCCN(C(=O)Cc5ccccc5)C[C@@H]34)cc2)cc1,111% (active)
